The results in this text go back to ChEMBL document CHEMBL1125411, “Effect of the 7-amino substituent on the inhibitory potency of mechanism-based isocoumarin inhibitors for porcine pancreatic and human neutrophil elastases: a 1.85-A X-ray structure of the complex between porcine pancreatic elastase and 7-[(N-tosylphenylalanyl)amino]-4-chloro-3- methoxyisocoumarin” (J Med Chem, 1992).

The target of assay [1] is T1, Neutrophil elastase (Homo sapiens) (UniProt P08246).
T1 sequence (whole entry): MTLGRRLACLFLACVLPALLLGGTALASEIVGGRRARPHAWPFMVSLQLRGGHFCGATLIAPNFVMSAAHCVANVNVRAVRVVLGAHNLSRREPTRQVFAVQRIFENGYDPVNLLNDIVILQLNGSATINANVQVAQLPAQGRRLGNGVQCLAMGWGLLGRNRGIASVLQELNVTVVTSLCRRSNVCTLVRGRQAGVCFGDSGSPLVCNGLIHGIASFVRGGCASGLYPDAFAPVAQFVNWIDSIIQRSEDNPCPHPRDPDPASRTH
Briefly: Inactivation of human leukocyte (neutrophil) elastase (HLE)(HNE) as rate constant. It counts as functional. A digest of the protocol: (§1)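 HNE (0.1–2.0 μM) in 0.1 M Hepes, 0.5 M NaCl, pH 7.5, 25 °C, was incubated with inhibitor added from Me2SO (final 8–12% v/v). Timed aliquots were diluted 40–200-fold into MeO-Suc-Ala-Ala-Pro-Val-NA (0.1–0.125 mM), and residual activity was read at 410 nm. kobs came from ln(vt/v0) vs time and is reported as kobs/[I]. Very fast cases are lower limits.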

Assay [2] concerns the target Pancreatic elastase (Sus scrofa) (UniProt P08419+P00772). Briefly: Inactivation of porcine pancreatic elastase (PPE) expressed as rate constant. It counts as functional. The procedure, abridged: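 PPE (0.1–2.0 μM) was incubated with inhibitor in 0.1 M Hepes, 0.5 M NaCl, pH 7.5, at 25 °C; inhibitor was added in Me2SO to a final 8–12% v/v. Aliquots taken over time were diluted 40–200-fold into Suc-Ala-Ala-Ala-NA (0.6–1.2 mM), with 4-nitroanilide release followed at 410 nm. First-order kobs came from ln(vt/v0) vs time and is given as kobs/[I].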

For assay [3], the target named is T1, Neutrophil elastase (Homo sapiens). In words: Compound was tested for the inactivation of human leukocyte (neutrophil) elastase(HLE)(HNE) expressed as rate constant. It counts as functional. The procedure, abridged: as §1
Assay [4] has as its system Pancreatic elastase (Sus scrofa). In words: Compound was tested for the inactivation of porcine pancreatic elastase(PPE) expressed as rate constant.
Assay [5] concerns the target T1, Neutrophil elastase (Homo sapiens). In words: Inactivation of human leukocyte (neutrophil) elastase(HLE)(HNE) as rate constant. A digest of the protocol: as §1

In assay [1], `COc1oc(=O)c2cc(NC(=O)N(CCc3ccccc3)Cc3ccccc3)ccc2c1Cl` displayed a kobs/[I] (second-order inactivation rate constant) of 12000 M⁻¹ s⁻¹. The same molecule registered a second-order inactivation rate constant (kobs/[I]) in assay [2] of 17 M⁻¹ s⁻¹.
On the same counts, the results for `COc1oc(=O)c2cc(NC(=O)CCCC(=O)O)ccc2c1Cl` are 51000 M⁻¹ s⁻¹ and 900 M⁻¹ s⁻¹.
On the same counts, the results for `COc1oc(=O)c2cc(NC(=O)C(NS(=O)(=O)c3ccc(C)cc3)C(C)C)ccc2c1Cl` (centres undefined) are 36000 M⁻¹ s⁻¹ and 1300 M⁻¹ s⁻¹.
As to `COC(=O)CCCC(=O)Nc1ccc2c(Cl)c(OC)oc(=O)c2c1`, the kobs/[I] (second-order inactivation rate constant) in assay [1] was 54000 M⁻¹ s⁻¹. The molecule also registered a second-order inactivation rate constant (kobs/[I]) in assay [2] of 2800 M⁻¹ s⁻¹.
On to `COc1oc(=O)c2cc(NC(=O)C(C)NS(=O)(=O)c3ccc(C)cc3)ccc2c1Cl` (centres undefined), for which the kobs/[I] (second-order inactivation rate constant) in assay [1] worked out at 55000 M⁻¹ s⁻¹. The second-order inactivation rate constant (kobs/[I]) in assay [2] amounted to 2500 M⁻¹ s⁻¹.
For `COc1oc(=O)c2cc(N=C=O)ccc2c1Cl`, the k obs / 1 in assay [3] is 9200 M⁻¹ s⁻¹. The second-order inactivation rate constant (kobs/[I]) in assay [2] is 650 M⁻¹ s⁻¹. This molecule also showed a [I] in assay [4] of 8.3 µM.
With `COc1oc(=O)c2cc(NC(=O)Cc3ccccc3)ccc2c1Cl`, in assay [1], the kobs/[I] (second-order inactivation rate constant) stood at 37000 M⁻¹ s⁻¹. Also, the second-order inactivation rate constant (kobs/[I]) in assay [2] came to 2000 M⁻¹ s⁻¹.
On to `COc1oc(=O)c2cc(NC(=O)OCc3ccccc3)ccc2c1Cl`, for which the kobs/[I] (second-order inactivation rate constant) in assay [1] amounted to 71000 M⁻¹ s⁻¹. In assay [2], the second-order inactivation rate constant (kobs/[I]) is 260 M⁻¹ s⁻¹.
As to `COc1oc(=O)c2cc(NC(=O)CC(CC(=O)O)c3ccccc3)ccc2c1Cl` (centres undefined), the kobs/[I] (second-order inactivation rate constant) in assay [1] came to 66000 M⁻¹ s⁻¹. Also, the second-order inactivation rate constant (kobs/[I]) in assay [2] was found to be 100 M⁻¹ s⁻¹.
With `COC(=O)Nc1cccc(C(=O)Nc2ccc3c(Cl)c(OC)oc(=O)c3c2)c1`, the kobs/[I] (second-order inactivation rate constant) in assay [1] is 100000 M⁻¹ s⁻¹. The same molecule showed a second-order inactivation rate constant (kobs/[I]) in assay [2] of 2500 M⁻¹ s⁻¹.
The matching figures for `COc1oc(=O)c2cc(NC(=O)C(F)(F)C(F)(F)C(F)(F)F)ccc2c1Cl`: 47000 M⁻¹ s⁻¹ and 1100 M⁻¹ s⁻¹.
On the same counts, the results for `COc1oc(=O)c2cc(NC(=O)CC(c3ccccc3)c3ccccc3)ccc2c1Cl` are 130000 M⁻¹ s⁻¹ and 2400 M⁻¹ s⁻¹.
Turning to `COc1oc(=O)c2cc(NC(=O)C(NS(=O)(=O)c3ccc(C)cc3)c3ccccc3)ccc2c1Cl` (centres undefined), the kobs/[I] (second-order inactivation rate constant) in assay [1] was found to be 84000 M⁻¹ s⁻¹. In assay [2], this molecule yielded a second-order inactivation rate constant (kobs/[I]) of 1500 M⁻¹ s⁻¹.
The matching figures for `COc1oc(=O)c2cc(NC(=O)CCC(=O)O)ccc2c1Cl`: 9500 M⁻¹ s⁻¹ and 900 M⁻¹ s⁻¹.
Take `CCOC(=O)Nc1ccc2c(Cl)c(OC)oc(=O)c2c1`: the kobs/[I] (second-order inactivation rate constant) in assay [1] was 47000 M⁻¹ s⁻¹. In addition, the second-order inactivation rate constant (kobs/[I]) in assay [2] was determined as 2000 M⁻¹ s⁻¹.
On the same counts, the results for `COc1oc(=O)c2cc(NC(=O)C(c3ccccc3)c3ccccc3)ccc2c1Cl` are 52000 M⁻¹ s⁻¹ and 20 M⁻¹ s⁻¹.
In the case of `COc1oc(=O)c2cc(NC(=O)OCC3c4ccccc4-c4ccccc43)ccc2c1Cl`, in assay [3], the k obs / 1 came to 10000 M⁻¹ s⁻¹. The molecule also came in with a second-order inactivation rate constant (kobs/[I]) in assay [2] of 20 M⁻¹ s⁻¹. Further, in assay [4], the [I] came out at 600 µM.
`COc1oc(=O)c2cc(NC(=O)CCc3ccccc3)ccc2c1Cl` registered a kobs/[I] (second-order inactivation rate constant) in assay [1] of 66000 M⁻¹ s⁻¹. Also, the second-order inactivation rate constant (kobs/[I]) in assay [2] turned out to be 3100 M⁻¹ s⁻¹.
In the case of `COC(=O)CCC(=O)Nc1ccc2c(Cl)c(OC)oc(=O)c2c1`, in assay [1], the kobs/[I] (second-order inactivation rate constant) came out at 43000 M⁻¹ s⁻¹. The same molecule showed a second-order inactivation rate constant (kobs/[I]) in assay [2] of 2200 M⁻¹ s⁻¹.
On the same counts, the results for `COc1oc(=O)c2cc(NC(=O)C(Cc3ccccc3)NS(=O)(=O)c3ccc(C)cc3)ccc2c1Cl` (centres undefined) are 200000 M⁻¹ s⁻¹ and 6500 M⁻¹ s⁻¹.
`COC(=O)c1ccccc1C(=O)Nc1ccc2c(Cl)c(OC)oc(=O)c2c1` had a second-order inactivation rate constant (kobs/[I]) in assay [2] of 7100 M⁻¹ s⁻¹.
Regarding `COc1oc(=O)c2cc(NC(=O)Nc3ccccc3)ccc2c1Cl`, in assay [1], the kobs/[I] (second-order inactivation rate constant) came out at 49000 M⁻¹ s⁻¹. Moreover, the second-order inactivation rate constant (kobs/[I]) in assay [2] worked out at 7300 M⁻¹ s⁻¹.
In assay [1], `COc1oc(=O)c2cc(NC(C)=O)ccc2c1Cl` showed a kobs/[I] (second-order inactivation rate constant) of 30000 M⁻¹ s⁻¹. The second-order inactivation rate constant (kobs/[I]) in assay [2] worked out at 2300 M⁻¹ s⁻¹.
In the case of `COc1oc(=O)c2cc(NC(=O)Oc3ccccc3)ccc2c1Cl`, the k obs / 1 in assay [5] was 13000 M⁻¹ s⁻¹. For the same molecule, the second-order inactivation rate constant (kobs/[I]) in assay [2] was 850 M⁻¹ s⁻¹. In addition, in assay [4], the [I] worked out at 8.8 µM.
`COc1oc(=O)c2cc(NC(=O)c3ccccc3C(=O)O)ccc2c1Cl` yielded a kobs/[I] (second-order inactivation rate constant) in assay [1] of 52000 M⁻¹ s⁻¹. In assay [2], this molecule yielded a second-order inactivation rate constant (kobs/[I]) of 2700 M⁻¹ s⁻¹.
In assay [1], `COc1oc(=O)c2cc(NC(=O)C(CC(C)C)NS(=O)(=O)c3ccc(C)cc3)ccc2c1Cl` (centres undefined) yielded a kobs/[I] (second-order inactivation rate constant) of 54000 M⁻¹ s⁻¹. This molecule registered a second-order inactivation rate constant (kobs/[I]) in assay [2] of 6300 M⁻¹ s⁻¹.
